Experimental data from ChEMBL document CHEMBL1151850, “Triterpenoid saponins from Dianthus versicolor” (J Nat Prod, 2009).
pIC50: −log10 of the molar value.

Columns and labels:
MCF7 = assay: Cytotoxicity against human MCF7 cells after 24 hrs by MTT assay; format: functional, cell-based; details: MCF7, 24 h
Summary of the method: (§1)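 Grown in DMEM with 10% fetal calf serum, 2 mM L-glutamine and penicillin/streptomycin at 37 °C, 5% CO2. 10^4 cells/well adhered 24 h before serial dilutions were added (DMSO stock diluted in medium, final DMSO <1%), in parallel triplicate wells. After 24 h exposure, MTT added for 4 h. Formazan dissolved in DMSO; viability read as absorbance at 570 nm.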

HepG2 = assay: Cytotoxicity against human HepG2 cells after 24 hrs by MTT assay; format: functional, cell-based; details: HepG2, 24 h; summary of the method: as §1
[1] = Cytotoxicity against human EVC304 cells after 24 hrs by MTT assay; format: cell-based; details: EVC304, 24 h
Summary of the method: (§2)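 Cells kept at 37 °C, 5% CO2 in RPMI-1640 with 10% fetal calf serum, subcultured twice weekly. Plated at 10^4 cells/well and allowed to adhere 24 h. Serial dilutions added from DMSO stock diluted in RPMI-1640, final DMSO below 1%, triplicate wells. After 24 h, MTT added for 4 h. Formazan dissolved in DMSO, absorbance read at 570 nm.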

HFL1 = assay: Cytotoxicity against human HFL1 cells after 24 hrs by MTT assay; format: cell-based; details: HFL1, 24 h; summary of the method: as §1
[2] = Cytotoxicity against human BGC803 cells after 24 hrs by MTT assay; format: functional, cell-based; details: BGC803, 24 h; summary of the method: as §2

For `CC1(C)CC[C@]2(C(=O)O[C@@H]3O[C@H](CO[C@@H]4O[C@H](CO)[C@@H](O)[C@H](O)[C@H]4O[C@@H]4O[C@H](CO)[C@@H](O)[C@H](O)[C@H]4O)[C@@H](O)[C@H](O[C@@H]4O[C@H](CO)[C@@H](O)[C@H](O)[C@H]4O)[C@H]3O)CC[C@]3(C)C(=CC[C@@H]4[C@@]5(C)CC[C@H](O[C@@H]6OC[C@H](O)[C@H](O)[C@H]6O)[C@@](C)(C(=O)O)[C@@H]5CC[C@]43C)[C@@H]2C1` [DIANVERSICOSIDE G], the pIC50 (MCF7) was under 5.00, the pIC50 (HepG2) was under 5.00 and the pIC50 [1] was 5.21. The pIC50 (HFL1) was 5.48 and the pIC50 [2] was 5.17.

`CC1(C)CC[C@]2(C(=O)O[C@@H]3O[C@H](CO[C@@H]4O[C@H](CO)[C@@H](O)[C@H](O)[C@H]4O[C@@H]4O[C@H](CO)[C@@H](O)[C@H](O)[C@H]4O)[C@@H](O)[C@H](O)[C@H]3O)[C@H](O)C[C@]3(C)C(=CC[C@@H]4[C@@]5(C)CC[C@H](O)[C@@](C)(C(=O)O[C@@H]6O[C@H](CO)[C@@H](O)[C@H](O)[C@H]6O)[C@@H]5CC[C@]43C)[C@@H]2C1` [DIANVERSICOSIDE F] showed a pIC50 (MCF7) of under 5.00, a pIC50 (HepG2) of under 5.00 and a pIC50 [1] of 5.02. The pIC50 (HFL1) was 5.36 and the pIC50 [2] was 5.01.

For `CC1(C)CC[C@]2(C(=O)O[C@@H]3O[C@H](CO[C@@H]4O[C@H](COC(=O)C[C@@](C)(O)CC(=O)O)[C@@H](O)[C@H](O)[C@H]4O[C@@H]4O[C@H](CO)[C@@H](O)[C@H](O)[C@H]4O)[C@@H](O)[C@H](O)[C@H]3O)[C@H](O)C[C@]3(C)C(=CC[C@@H]4[C@@]5(C)CC[C@H](O)[C@@](C)(C(=O)O[C@@H]6O[C@H](CO)[C@@H](O)[C@H](O)[C@H]6O)[C@@H]5CC[C@]43C)[C@@H]2C1` [DIANVERSICOSIDE A], the pIC50 (MCF7) was under 5.00, the pIC50 (HepG2) was under 5.00 and the pIC50 [1] was 5.08. For the same compound, the pIC50 (HFL1) was 5.55 and the pIC50 [2] was 5.21.

Compound `CC1(C)CC[C@]2(C(=O)O[C@@H]3O[C@H](CO[C@@H]4O[C@H](CO)[C@@H](O)[C@H](O)[C@H]4O[C@@H]4O[C@H](CO)[C@@H](O)[C@H](O)[C@H]4O)[C@@H](O)[C@H](O[C@@H]4O[C@H](CO)[C@@H](O)[C@H](O)[C@H]4O)[C@H]3O)CC[C@]3(C)C(=CC[C@@H]4[C@@]5(C)CC[C@H](O)[C@@](C)(C(=O)O)[C@@H]5CC[C@]43C)[C@@H]2C1` [VACCAROID A] has a pIC50 (MCF7) of under 5.00, a pIC50 (HepG2) of under 5.00 and a pIC50 [1] of 5.39. For the same compound, the pIC50 (HFL1) was 5.11 and the pIC50 [2] was 5.28.

Compound `CC1(C)CC[C@]2(C(=O)O[C@@H]3O[C@H](CO[C@@H]4O[C@H](CO)[C@@H](O)[C@H](O)[C@H]4O[C@@H]4O[C@H](CO)[C@@H](O)[C@H](O)[C@H]4O)[C@@H](O)[C@H](O[C@@H]4O[C@H](CO)[C@@H](O)[C@H](O)[C@H]4O)[C@H]3O)[C@H](O)C[C@]3(C)C(=CC[C@@H]4[C@@]5(C)CC[C@H](O)[C@@](C)(C(=O)O[C@@H]6O[C@H](CO)[C@@H](O)[C@H](O)[C@H]6O)[C@@H]5CC[C@]43C)[C@@H]2C1` [DIANVERSICOSIDE E] has a pIC50 (MCF7) of under 5.00, a pIC50 (HepG2) of under 5.00 and a pIC50 [1] of 5.04. The pIC50 (HFL1) was 5.46 and the pIC50 [2] was 5.13.

`CC1(C)CC[C@]2(C(=O)O)CC[C@]3(C)C(=CC[C@@H]4[C@@]5(C)CC[C@H](O)[C@@](C)(C(=O)O[C@@H]6O[C@H](CO[C@@H]7O[C@H](CO)[C@@H](O)[C@H](O)[C@H]7O[C@@H]7O[C@H](CO)[C@@H](O)[C@H](O)[C@H]7O)[C@@H](O)[C@H](O[C@@H]7O[C@H](CO)[C@@H](O)[C@H](O)[C@H]7O)[C@H]6O)[C@@H]5CC[C@]43C)[C@@H]2C1` [VACCAROID C] gave a pIC50 (MCF7) of under 5.00, a pIC50 (HepG2) of under 5.00 and a pIC50 [1] of 5.06. It also gave a pIC50 (HFL1) of 5.42 and a pIC50 [2] of 5.03.

Compound `CC1(C)CC[C@]2(C(=O)O[C@@H]3O[C@H](CO[C@@H]4O[C@H](COC(=O)C[C@@](C)(O)CC(=O)O)[C@@H](O)[C@H](O)[C@H]4O[C@@H]4O[C@H](CO)[C@@H](O)[C@H](O)[C@H]4O)[C@@H](O)[C@H](O[C@@H]4O[C@H](CO)[C@@H](O)[C@H](O)[C@H]4O)[C@H]3O)[C@H](O)C[C@]3(C)C(=CC[C@@H]4[C@@]5(C)CC[C@H](O)[C@@](C)(C(=O)O)[C@@H]5CC[C@]43C)[C@@H]2C1` [DIANVERSICOSIDE B] has a pIC50 (MCF7) of under 5.00, a pIC50 (HepG2) of under 5.00 and a pIC50 [1] of 5.11. It also gave a pIC50 (HFL1) of 5.51 and a pIC50 [2] of 5.24.

Work on `CC1(C)CC[C@]2(C(=O)O[C@@H]3O[C@H](CO[C@@H]4O[C@H](COC(=O)C[C@@](C)(O)CC(=O)O)[C@@H](O)[C@H](O)[C@H]4O[C@@H]4O[C@H](CO)[C@@H](O)[C@H](O)[C@H]4O)[C@@H](O)[C@H](O[C@@H]4O[C@H](CO)[C@@H](O)[C@H](O)[C@H]4O)[C@H]3O)CC[C@]3(C)C(=CC[C@@H]4[C@@]5(C)CC[C@H](O)[C@@](C)(C(=O)O)[C@@H]5CC[C@]43C)[C@@H]2C1` [DIANVERSICOSIDE D] yielded a pIC50 (MCF7) of under 5.00, a pIC50 (HepG2) of under 5.00 and a pIC50 [1] of 5.41. The pIC50 (HFL1) was 5.47 and the pIC50 [2] was 5.54.
